Drawing on ChEMBL document CHEMBL2021764, “2-Aminothiophenes as building blocks in heterocyclic synthesis: synthesis and antimicrobial evaluation of a new class of pyrido[1,2-a]thieno[3,2-e]pyrimidine, quinoline and pyridin-2-one derivatives” (2012), this text covers zone of inhibition for 16 compounds.

Type in all cases: functional
Test [1] relates to Pseudomonas aeruginosa. The experiment in a line: Antibacterial activity against Pseudomonas aeruginosa 155250A at 1 mg/ml after 24 hrs by agar-well diffusion technique. The note with it: read-out: DIZ. The procedure, abridged:
(§1)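 Each bacterial strain (0.1 ml) was spread on nutrient agar, and 4 mm wells were cut with a sterile cork borer. Wells were loaded with test chemical at a final 1 mg ml^-1, then incubated at 37 °C for 24 h. Inhibition zone diameters around the wells were measured, averaged over 3 replicas.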
A general note: In agar diffusion tests the substance spreads into inoculated agar from a disc or well.

For test [2], the system named is Candida albicans. The experiment in a line: Antifungal activity against Candida albicans 155965 at 1 mg/ml after 48 hrs by agar-well diffusion technique. Conditions: Candida albicans, 155965, 48 h; read-out: DIZ. In outline:
(§2)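 Yeast (0.1 ml) was spread on potato dextrose agar, and 4 mm wells were cut with a sterile cork borer. Wells were loaded with test chemical at a final 1 mg ml^-1, then incubated at 25 °C for 48 h. Inhibition zones around the wells were measured, averaged over 3 replicas.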

The test system of test [3] is Bacillus subtilis. The experiment in a line: Antibacterial activity against Bacillus subtilis 154921 at 1 mg/ml after 24 hrs by agar-well diffusion technique. The note with it: Bacillus subtilis, 154921, 24 h; read-out: DIZ. In outline: as §1
Test [4] relates to Staphylococcus aureus. The experiment in a line: Antibacterial activity against Staphylococcus aureus 155554A at 1 mg/ml after 24 hrs by agar-well diffusion technique. Conditions: read-out: DIZ. The procedure, abridged:
as §1

The test system of test [5] is Escherichia coli. The experiment in a line: Antibacterial activity against Escherichia coli 124300 at 1 mg/ml after 24 hrs by agar-well diffusion technique. The note with it: Escherichia coli, 124300, 24 h; read-out: DIZ. In outline:
as §1

Test [6] concerns Serratia marcescens. The experiment in a line: Antibacterial activity against Serratia marcescens 155449 at 1 mg/ml after 24 hrs by agar-well diffusion technique. The note with it: Serratia marcescens, 155449, 24 h; read-out: DIZ. In outline: as §1
Test [7] relates to Saccharomyces cerevisiae. The experiment in a line: Antifungal activity against Saccharomyces cerevisiae 156250 at 1 mg/ml after 48 hrs by agar-well diffusion technique. Conditions: Saccharomyces cerevisiae, 156250, 48 h; read-out: DIZ. In outline: as §2
Test [8] has as its system Candida albicans. The experiment in a line: Antifungal activity against Candida albicans 155965 at 100 mg/ml after 48 hrs by agar-well diffusion technique. Conditions: Candida albicans, 155965, 48 h; read-out: DIZ. The procedure, abridged:
(§3)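 0.1 ml of the yeast spread on potato dextrose agar. 4 mm wells were cut with a sterile cork borer and filled with test solution. Plates were incubated at 25 °C for 48 h. Inhibition zones around the wells were measured, and the mean of 3 replicas was recorded. Cycloheximide served as the antifungal reference.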

Test [9] has as its system Saccharomyces cerevisiae. The experiment in a line: Antifungal activity against Saccharomyces cerevisiae 156250 at 100 mg/ml after 48 hrs by agar-well diffusion technique. Conditions: Saccharomyces cerevisiae, 156250, 48 h; read-out: DIZ. The procedure, abridged: as §3
Test [10] deals with Bacillus subtilis. The experiment in a line: Antibacterial activity against Bacillus subtilis 154921 at 100 mg/ml after 24 hrs by agar-well diffusion technique. Conditions: Bacillus subtilis, 154921, 24 h; read-out: DIZ. In outline:
(§4)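 The penicillin reference was applied at 100 mg ml^-1 in 4 mm wells on nutrient agar plates spread with 0.1 ml of each bacterial strain. Plates were incubated at 37 °C for 24 h, and inhibition zones were measured as the average of 3 replicas.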

The subject of test [11] is Escherichia coli. The experiment in a line: Antibacterial activity against Escherichia coli 124300 at 100 mg/ml after 24 hrs by agar-well diffusion technique. Conditions: Escherichia coli, 124300, 24 h; read-out: DIZ. The procedure, abridged: as §4
Test [12] concerns Serratia marcescens. The experiment in a line: Antibacterial activity against Serratia marcescens 155449 at 100 mg/ml after 24 hrs by agar-well diffusion technique. The note with it: Serratia marcescens, 155449, 24 h; read-out: DIZ. In outline: as §4
The subject of test [13] is Pseudomonas aeruginosa. The experiment in a line: Antibacterial activity against Pseudomonas aeruginosa 155250A at 100 mg/ml after 24 hrs by agar-well diffusion technique. Conditions: read-out: DIZ. In outline:
as §4

The subject of test [14] is Staphylococcus aureus. The experiment in a line: Antibacterial activity against Staphylococcus aureus 155554A at 100 mg/ml after 24 hrs by agar-well diffusion technique. The note with it: read-out: DIZ. The procedure, abridged:
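0.1 ml of the bacterial strain spread on nutrient agar. 4 mm wells were cut with a sterile cork borer and filled with test solution. Plates were incubated at 37 °C for 24 h. Inhibition zone diameters were measured around the wells, and the average of 3 replicas was recorded. Penicillin served as the antibacterial reference.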

For `N#Cc1c(-c2ccccc2)csc1NC(=O)c1cn[nH]c1N`, the zone of inhibition at 1000 µg/mL in the test with Pseudomonas aeruginosa [1] came to 6.6 mm; with Candida albicans [2], 4 mm; in the test on Bacillus subtilis [3], 2 mm; in the test on Staphylococcus aureus [4], 0 mm; with Escherichia coli [5], 2.6 mm; in the test on Serratia marcescens [6], 0.7 mm. In the test with Saccharomyces cerevisiae [7], the zone of inhibition at 1000 µg/mL is 2.6 mm.
Take `N#Cc1c(-c2ccc(Cl)cc2)csc1NC(=O)c1cn[nH]c1N`: the zone of inhibition at 1000 µg/mL in the test on Pseudomonas aeruginosa [1] amounted to 3.3 mm; in the test on Candida albicans [2], 6.6 mm; in the test on Bacillus subtilis [3], 7.3 mm; with Staphylococcus aureus [4] it was 2 mm; in the test with Escherichia coli [5] it was 0 mm; in the test on Serratia marcescens [6] it was 2 mm. Besides, the zone of inhibition at 1000 µg/mL in the test with Saccharomyces cerevisiae [7] stood at 4 mm.
With `N#Cc1c(-c2ccccc2)c(C#N)c2[nH]c(=O)c3c(-c4ccccc4)csc3n2c1=N`, the zone of inhibition at 1000 µg/mL with Pseudomonas aeruginosa [1] was determined as 4 mm; in the test with Candida albicans [2], 2 mm; in the test with Bacillus subtilis [3] it was 4 mm; in the test on Staphylococcus aureus [4], 0 mm; with Escherichia coli [5], 6.3 mm; with Serratia marcescens [6], 4.6 mm. Also, the zone of inhibition at 1000 µg/mL in the test with Saccharomyces cerevisiae [7] was 2.6 mm.
With `Cc1ccc(-c2c(C#N)c(=N)n3c([nH]c(=O)c4c(-c5ccccc5)csc43)c2C#N)cc1`, the zone of inhibition at 1000 µg/mL in the test on Pseudomonas aeruginosa [1] worked out at 6 mm; with Candida albicans [2], 0 mm; with Bacillus subtilis [3], 2 mm; in the test on Staphylococcus aureus [4] it was 0 mm; in the test on Escherichia coli [5], 2.6 mm; in the test with Serratia marcescens [6], 3.3 mm. For the same compound, in the test with Saccharomyces cerevisiae [7], the zone of inhibition at 1000 µg/mL was determined as 0.7 mm.
As for `N#Cc1c(-c2ccccc2)c(C#N)c2[nH]c(=O)c3c(-c4ccc(Cl)cc4)csc3n2c1=N`, the zone of inhibition at 1000 µg/mL amounted to 6 mm in the test with Pseudomonas aeruginosa [1]; 0 mm in the test with Candida albicans [2]; 2 mm in the test on Bacillus subtilis [3]; 0 mm with Staphylococcus aureus [4]; 4 mm in the test on Escherichia coli [5]; 4 mm with Serratia marcescens [6]. Also, the zone of inhibition at 1000 µg/mL in the test on Saccharomyces cerevisiae [7] was 4 mm.
Take `Cc1ccc(-c2c(C#N)c(=N)n3c([nH]c(=O)c4c(-c5ccc(Cl)cc5)csc43)c2C#N)cc1`: the zone of inhibition at 1000 µg/mL in the test on Pseudomonas aeruginosa [1] came out at 6 mm; with Candida albicans [2] it was 0 mm; with Bacillus subtilis [3] it was 2 mm; in the test with Staphylococcus aureus [4] it was 0 mm; in the test with Escherichia coli [5], 3.3 mm; with Serratia marcescens [6], 4 mm. Further, in the test with Saccharomyces cerevisiae [7], the zone of inhibition at 1000 µg/mL was found to be 2 mm.
With `N#Cc1c(-c2ccc([N+](=O)[O-])cc2)c(C#N)c2[nH]c(=O)c3c(-c4ccc(Cl)cc4)csc3n2c1=N`, the zone of inhibition at 1000 µg/mL in the test with Pseudomonas aeruginosa [1] was determined as 6 mm; in the test with Candida albicans [2] it was 2.6 mm; with Bacillus subtilis [3] it was 4 mm; in the test with Staphylococcus aureus [4], 0 mm; in the test on Escherichia coli [5], 5.3 mm; with Serratia marcescens [6] it was 4 mm. In the test on Saccharomyces cerevisiae [7], the zone of inhibition at 1000 µg/mL is 1.3 mm.
Turning to `N#Cc1c(-c2ccc(Cl)cc2)c(C#N)c2[nH]c(=O)c3c(-c4ccc(Cl)cc4)csc3n2c1=N`, the zone of inhibition at 1000 µg/mL in the test with Pseudomonas aeruginosa [1] stood at 7 mm; in the test on Candida albicans [2], 0 mm; in the test with Bacillus subtilis [3] it was 3.3 mm; in the test with Staphylococcus aureus [4], 0 mm; in the test on Escherichia coli [5], 4 mm; in the test with Serratia marcescens [6], 2.6 mm. In addition, in the test on Saccharomyces cerevisiae [7], the zone of inhibition at 1000 µg/mL was 0.7 mm.
Consider `CCOC(=O)c1sc2c(c1C)c(=O)[nH]c1c(C#N)c(-c3ccc(Cl)cc3)c(C#N)c(=N)n12`, for which the zone of inhibition at 1000 µg/mL stood at 6 mm in the test on Pseudomonas aeruginosa [1]; 0 mm in the test on Candida albicans [2]; 2 mm in the test on Bacillus subtilis [3]; 0 mm in the test with Staphylococcus aureus [4]; 8 mm with Escherichia coli [5]; 4.6 mm in the test on Serratia marcescens [6]. Moreover, in the test with Saccharomyces cerevisiae [7], the zone of inhibition at 1000 µg/mL was determined as 0 mm.
For the compound `CN(C)c1ccc(/C=C(\C#N)C(=O)Nc2scc(-c3ccccc3)c2C#N)cc1`, the zone of inhibition at 1000 µg/mL with Pseudomonas aeruginosa [1] amounted to 4 mm; in the test on Candida albicans [2] it was 0 mm; in the test with Bacillus subtilis [3], 0 mm; with Staphylococcus aureus [4], 0 mm; in the test on Escherichia coli [5], 2 mm; in the test with Serratia marcescens [6] it was 7.3 mm. Moreover, the zone of inhibition at 1000 µg/mL in the test on Saccharomyces cerevisiae [7] came out at 0 mm.
As to `CN(C)c1ccc(/C=C(\C#N)C(=O)Nc2scc(-c3ccc(Cl)cc3)c2C#N)cc1`, the zone of inhibition at 1000 µg/mL is 6 mm in the test on Pseudomonas aeruginosa [1]; 0 mm with Candida albicans [2]; 3.6 mm in the test with Bacillus subtilis [3]; 0 mm in the test on Staphylococcus aureus [4]; 2 mm in the test on Escherichia coli [5]; 2 mm in the test on Serratia marcescens [6]. Also, the zone of inhibition at 1000 µg/mL in the test on Saccharomyces cerevisiae [7] turned out to be 0 mm.
For the compound `N#Cc1c(-c2ccccc2)csc1NC(=O)c1ccc(-c2ccccc2)[nH]c1=O`, the zone of inhibition at 1000 µg/mL was determined as 5.3 mm in the test on Pseudomonas aeruginosa [1]; 0 mm in the test on Candida albicans [2]; 1.6 mm with Bacillus subtilis [3]; 0 mm in the test on Staphylococcus aureus [4]; 3.3 mm in the test with Escherichia coli [5]; 2 mm in the test with Serratia marcescens [6]. In addition, the zone of inhibition at 1000 µg/mL in the test with Saccharomyces cerevisiae [7] amounted to 1.3 mm.
For `N#Cc1c(-c2ccccc2)csc1NC(=O)c1ccc(-c2cccs2)[nH]c1=O`, the zone of inhibition at 1000 µg/mL worked out at 4 mm in the test on Pseudomonas aeruginosa [1]; 0 mm with Candida albicans [2]; 2 mm in the test with Bacillus subtilis [3]; 0 mm with Staphylococcus aureus [4]; 2 mm in the test with Escherichia coli [5]; 2 mm with Serratia marcescens [6]. In the test on Saccharomyces cerevisiae [7], the zone of inhibition at 1000 µg/mL turned out to be 2 mm.
For `Cc1cccc(-c2ccc(C(=O)Nc3scc(-c4ccccc4)c3C#N)c(=O)[nH]2)n1`, the zone of inhibition at 1000 µg/mL in the test on Pseudomonas aeruginosa [1] was determined as 4 mm; in the test with Candida albicans [2] it was 0 mm; with Bacillus subtilis [3], 0 mm; with Staphylococcus aureus [4], 0 mm; in the test with Escherichia coli [5], 0 mm; with Serratia marcescens [6] it was 0 mm. Moreover, in the test with Saccharomyces cerevisiae [7], the zone of inhibition at 1000 µg/mL worked out at 0 mm.
As for `C[C@@H]1C[C@@H]([C@H](O)CC2CC(=O)NC(=O)C2)C(=O)[C@@H](C)C1` [CYCLOHEXIMIDE], the zone of inhibition at 100000 µg/mL with Candida albicans [8] is 0 mm; in the test with Saccharomyces cerevisiae [9], 40 mm.
With `CC1(C)S[C@@H]2[C@H](NC(=O)Cc3ccccc3)C(=O)N2[C@H]1C(=O)O` [PENICILLIN G], the zone of inhibition at 100000 µg/mL with Bacillus subtilis [10] is 4.6 mm; with Escherichia coli [11], 8.6 mm; with Serratia marcescens [12], 7 mm; in the test on Pseudomonas aeruginosa [13] it was 30 mm; in the test on Staphylococcus aureus [14], 40 mm.
